# The RNAGym collection of RNA variant scans (doi:10.1126/science.aae0568)
# Variants at the floor of the assay were thinned out.
# B1: tRNA (parent)
# chain: GUUCCGUUGGCGUAAUGGUAACGCGUCUCCCUCCUAAGGAGAAGACUGCGGGUUCGAGUCCCGUACGGAACG
# Variants of: B1
# Assay: yeast fitness relative to wild type (ratio to wild type); higher = fitter; tRNA-Arg(CCU), competitive growth, 37 C, YPD
# In short: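 Start and end populations of a pooled competition were compared by 100-nucleotide paired-end sequencing of gene amplicons. The Saccharomyces cerevisiae strains carried tRNA-Arg(CCU) gene variants at the native genomic locus, synthesised with a 3% per-site mutation rate at 69 sites, and competed in YPD at 37°C for 24 hours in six parallel replicates. Darwinian fitness relative to wild type was based on the change in genotype frequencies. Genotypes required ≥ 100 starting reads, and estimates < 0.5 were set to 0.5.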
row,Variant,yeast fitness
1,C11U G12A C31U U53C G63A A65C,≤ 0.5
2,G12A C27G A43U,0.53
3,G12A C22G C29U,0.551
4,G12A C49U C66A,≤ 0.5
5,G12A A43U A45C U54C G67C,0.525
6,C11U U19C A20U A42C A65C A69U,≤ 0.5
7,G12A A42C G50C,≤ 0.5
8,G12A C29A A65U,≤ 0.5
9,G12A A14G,0.958
10,C11U U19A U32A A37U,≤ 0.5
11,G12A A40G C46A,0.752
12,C11U U35C U64A,≤ 0.5
13,C11U G17U C27U C31A U35C C55G C66U A70C,≤ 0.5
14,G12A C29U G56C,≤ 0.5
15,G12A G25C,0.961
16,C11U G25C A40U C49G G63C,≤ 0.5
17,C11U G18A C62A A70C,≤ 0.5
18,C11U G41A G58A,0.768
19,C11U G18A G23C C34U U59A A70C,≤ 0.5
20,G12A A36U,0.612
21,G12A C24A U64C,0.682

row,Variant,yeast fitness
1,G12A G41A G51C,≤ 0.5
2,C11U U26C U47A G50A A70C,≤ 0.5
3,C11U U28C G44C A69C A70C,≤ 0.5
4,C11U G23A,0.952
5,G12A C61A,0.659
6,G12A C61U,0.924
7,C11U U19G A69U,0.782
8,G12A A40C G58C U59C G63A,≤ 0.5
9,C11U G25A C62U A70C,0.67
10,C11U U19A A43U A65U,0.53
11,G12A A15U C22A U26A C33G G38C G41C A43C U47G G67C,≤ 0.5
12,G12A A15U C33A A36U C62U,≤ 0.5
13,G12A A21G C34U G67U,≤ 0.5
14,G12A A14G A15G C27U G38A G68C,≤ 0.5
15,G12A A15U C24U G44C G52C A69U,≤ 0.5
16,C11U U35C G44A,0.727
17,C11U U13A C46G C62G,≤ 0.5
18,G12A C22U A57U,≤ 0.5
19,C11U U28C C29G A57G,≤ 0.5
20,C11U U28C A45U,0.742
21,G12A C24U A65U G68A,≤ 0.5

row,Variant,yeast fitness
1,G12A A15G A70U,0.682
2,C11U U26A C34G G68C,≤ 0.5
3,C11U U32C C33U C62U A65G,≤ 0.5
4,C11U G12A G18C U47C G68C,≤ 0.5
5,G12A C34U A37U G41A C55U A69C,≤ 0.5
6,G12A C24G A40C A43C C46U G56A G68C A69U,≤ 0.5
7,G12A A15G C22U C31A U35G C61U A65C A69G,≤ 0.5
8,G12A G41A G50A,≤ 0.5
9,C11U G23A C33G A69C,≤ 0.5
10,G12A G17C G58A A70G,≤ 0.5
11,G12A G38A G48A,≤ 0.5
12,C11U G18C A43C G52A,≤ 0.5
13,G12A A42U C61G,0.505
14,C11U G12C U26C A40U A57U,0.612
15,C11U G52A,0.827
16,C11U G52C,0.707
17,C11U G67A A69U,0.652
18,C11U U35C A42G,≤ 0.5
19,C11U G17C A20C,≤ 0.5
20,C11U U16A U64A,0.514
21,C11U U16A,0.819

row,Variant,yeast fitness
1,C11U G50A,0.81
2,G12A C24A C34A C49A G63U G67A,≤ 0.5
3,G12A A14G C30G A70U,0.616
4,C11U U16A C55A,≤ 0.5
5,G12A C29A A45U,0.531
6,G12A A14C C31G A65C,≤ 0.5
7,C11U U26G C30A A43C U53C C66U A70C,≤ 0.5
8,G12A C24G C29A,≤ 0.5
9,G12A A15U C24U G44C G52C,≤ 0.5
10,C11U G68A,0.878
11,G12A C22G A43G C55A,≤ 0.5
12,C11U U47C A57G A69U,0.565
13,G12A G23A U28G G56C A65U,0.762
14,C11U U26C U47A,0.555
15,C11U U26C U47C,0.799
16,G12A G41A C60G A65G,0.559
17,C11U G25A,0.867
18,C11U G50A A69C,0.522
19,G12A G38A U54C,≤ 0.5
20,C11U G38A A40U G52C,0.568
